Most compounds without a hit are left out; they make up all but 3.3% or so of the library.
PglD inh: blocks C. jejuni PglD acetyltransferase activity. purified PglD enzyme, DTNB colorimetric CoA detection. inhibition, % at 12.5 µM. 360,000 compounds, 0.098% hits. AID 602405; in the data active means inhibition above about 16%, passing the limit was not always enough; inconclusive means no clear call, values can overlap the other calls
XiGFP reactiv: reactivates the inactive X chromosome in mouse fibroblasts; XiGFP mouse fibroblasts, % GFP-positive cells imaging, 3 d; cells co-treated with 5-aza-dC sensitizer; scaled so ellipticine positive control = 100%; activation, % at 7.58 µM; 360,000 compounds, 0.055% hits;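 active means mean normalized replicate activation at least 10% and every replicate at or above 10%; inconclusive means only one of the two criteria met; inactive means mean below 10% and not all replicates reach 10%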;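 further: 0% = median of on-plate neutral control wells and 100% = ellipticine 6 µM median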
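Material: XiGFP fibroblasts, SV40-immortalized. Buffer or medium: DMEM plus 5-aza-dC sensitizer. Compound: single concentration per compound, delivered by pin transfer. Times: 3 days compound exposure. Controls: ellipticine 6 µM.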
FGF22 binding: binders of recombinant human FGF22 by thermal shift. Q9HCT0. SYPRO orange fluorescence; percent of sucrose octasulfate shift, DMSO zero. activity (Tm shift, normalised), % at 9.99 µM. 340,000 compounds, 1.5% hits. AID 651658;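 active means mean Tm shift, scaled 0 neutral to 100 positive control, at about 1.3% or above, every replicate too, limit read from the data; inconclusive means no clear call, values can overlap the other calls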
Target sequence (Q9HCT0 whole entry, looked up): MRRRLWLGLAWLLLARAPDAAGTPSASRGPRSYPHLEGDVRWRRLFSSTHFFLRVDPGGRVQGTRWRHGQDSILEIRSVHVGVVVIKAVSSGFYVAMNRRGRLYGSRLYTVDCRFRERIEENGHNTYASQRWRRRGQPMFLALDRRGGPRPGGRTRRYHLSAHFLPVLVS
DENV2 CPE: DENV2-induced cell death inhibition | AID 651640 | 350,000 compounds, 1.7% hits | CPE inhibition, % at 9.99 µM | DENV2-infected cells, cytopathic effect rescue, plate reader; in the data active means CPE inhibition above about 20%, passing the limit was not always enough; inconclusive means no clear call, values can overlap the other calls; tested in BHK-21 cells;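 further: 0% = median of neutral control wells and 100% = median of positive control wells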
E-sel inducer: E-selectin induction on HUVECs. P16581. HUVEC E-selectin immunofluorescence imaging; normalized: neutral wells 0, TNF-alpha wells 100. 260,000 compounds, 0.37% hits. activation, % at 7.58 µM. AID 686992;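 active means mean E-selectin-positive cell signal at least 10% of the positive control, reached in at least 60% of replicates, without over 20% cell loss; inconclusive means no rule given, readout overlaps actives, possibly toxicity-flagged; inactive means the rest, including those meeting only one limit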
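System: HUVEC / Compound: single concentration / Signal: immunofluorescence imaging / Read-out: percent E-selectin-positive cells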
C2C12 statin: suppressors of simvastatin-induced myotoxicity in C2C12 myotubes. ATP luminescence, 48 h; scaled: DMSO 0, geranylgeraniol control 100. rescue of ATP level, % at 7.49 µM. 330,000 compounds, 0.78% hits. AID 602340;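 active means mean ATP rescue above about 67%, or every replicate alone reaching that limit, limit read from the data, passing the limit was not always enough; inconclusive means no clear call, values can overlap the other calls; inactive means mean under the limit and some replicate under it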;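 further: myotubes were challenged with 10 µM simvastatin during compound exposure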
* = called active by the depositor.

How did COc1ccc(NC(=O)Nc2ccc3c(c2)C(=O)N([C@@H](C)CO)C[C@H](C)[C@H](CN(C)S(=O)(=O)c2cn(C)cn2)O3)cc1 do in these assays?
PglD inh: -6.0; XiGFP reactiv: -0.2; FGF22 binding: 0.1; DENV2 CPE: -2.4; E-sel inducer: 0.4

Results for COCCNC(=O)/C(C#N)=C/c1cccc(/C=C(\C#N)C(=O)NCCOC)c1 ?
XiGFP reactiv: 0.2; FGF22 binding: 0.1; DENV2 CPE: 11.1

How did CCN1CCc2c(sc(NC(=O)c3ccc(S(=O)(=O)N(C)c4ccccc4)cc3)c2C(=O)NC)C1 do in these assays?
PglD inh: -10.7; C2C12 statin: -89.8

How did C[C@@H]1CCCCO[C@H](CN(C)S(=O)(=O)c2cn(C)cn2)[C@H](C)CN([C@H](C)CO)C(=O)c2cc(NS(=O)(=O)c3ccc(Cl)cc3)ccc2O1 do in these assays?
PglD inh: 3.5; XiGFP reactiv: 0.2; FGF22 binding: -0.1; DENV2 CPE: -2.3

What do the screens show for `C[C@@H]1CN([C@H](C)CO)C(=O)c2cc(C#Cc3ccccc3)cnc2O[C@H]1CN(C)C(=O)CN(C)C`?
PglD inh: -3.5; XiGFP reactiv: 0.1; FGF22 binding: -0.1; DENV2 CPE: inconclusive; E-sel inducer: 1.0; C2C12 statin: -15.9

How did Cc1cc(C)nc(NC(=S)Nc2ccc(Br)cc2Cl)c1 do in these assays?
XiGFP reactiv: 0.2; FGF22 binding: 43.0*; DENV2 CPE: 1.5

Results for Cc1noc(C)c1NC(=O)N(C)C[C@@H]1Oc2c(NC(=O)Nc3cccc4ccccc34)cccc2C(=O)N([C@@H](C)CO)C[C@H]1C ?
PglD inh: 2.2; XiGFP reactiv: -0.7; FGF22 binding: -0.4; DENV2 CPE: 7.1; E-sel inducer: -5.8; C2C12 statin: -1.2

How did CCC[C@H]1CC(=O)C=C(c2ccc(OC)cc2)ON1C(=O)OC(C)(C)C do in these assays?
PglD inh: -4.3; XiGFP reactiv: 0.3; FGF22 binding: -0.2; DENV2 CPE: 56.6*; E-sel inducer: -0.2; C2C12 statin: 7.5

How did COc1ccc(S(=O)(=O)Nc2ccc3c(c2)CC(=O)N([C@@H](C)CO)C[C@H](C)[C@H](CN(C)C(=O)Nc2ccc4c(c2)OCO4)O3)cc1 do in these assays?
PglD inh: -0.3; XiGFP reactiv: -0.4; FGF22 binding: -0.2; DENV2 CPE: -11.9; E-sel inducer: -0.4; C2C12 statin: -4.9

What do the screens show for `O=C(CNC(=O)c1ccccc1)OCc1nc2ccccc2s1`?
XiGFP reactiv: 0.1; FGF22 binding: 43.3*; DENV2 CPE: -8.3

Results for Cc1ccnc(NC(=S)NC(=O)c2cncc(Br)c2)c1 ?
XiGFP reactiv: 0.5; E-sel inducer: -0.1

What do the screens show for `O=C(C[C@@H]1CC[C@@H](NC(=O)c2ccc(F)cc2)[C@H](CO)O1)NCCc1ccncc1`?
PglD inh: -1.0; XiGFP reactiv: -0.3; FGF22 binding: -0.2; DENV2 CPE: -4.4; E-sel inducer: -0.3; C2C12 statin: 4.1

What do the screens show for `O=C(O)c1ccccc1N1C(=O)C2C3CCC(C3)C2C1=O` (stereo not given)?
XiGFP reactiv: 0.1; FGF22 binding: -0.1; DENV2 CPE: -0.6; E-sel inducer: 5.2

Results for Cc1noc(C)c1NC(=O)Nc1ccc2c(c1)C(=O)N([C@H](C)CO)C[C@@H](C)[C@H](CN(C)C(=O)NC1CCCCC1)OCCCC[C@@H](C)O2 ?
PglD inh: 3.5; XiGFP reactiv: 0.0; FGF22 binding: 0.0; DENV2 CPE: 6.5; E-sel inducer: 0.1

Results for O=C(C[C@H]1C[C@H]2c3cc(NC(=O)NC4CCCCC4)ccc3O[C@H]2[C@H](CO)O1)NCc1ccccc1 ?
PglD inh: 2.0; XiGFP reactiv: 0.3; FGF22 binding: 0.3; DENV2 CPE: -4.2; E-sel inducer: 2.0; C2C12 statin: -1.0

How did C[C@H]1CN([C@@H](C)CO)C(=O)c2cccc(N(C)C)c2O[C@H]1CN(C)C(=O)Nc1ccccc1 do in these assays?
PglD inh: 8.5; XiGFP reactiv: 0.0; FGF22 binding: 0.4; DENV2 CPE: 0.8; E-sel inducer: -0.1; C2C12 statin: -16.4

Results for CCC(=O)N1[C@H](C#N)[C@H](c2ccccc2-c2cccc(C)c2)[C@@H]1CO ?
XiGFP reactiv: 0.0; FGF22 binding: 0.0; DENV2 CPE: 23.7*; E-sel inducer: 0.0

Bioassay records as filed in PubChem.
